Measurements published in ChEMBL document CHEMBL4024771, “Optimization of Orally Bioavailable Enhancer of Zeste Homolog 2 (EZH2) Inhibitors Using Ligand and Property-Based Design Strategies: Identification of Development Candidate …” (J Med Chem, 2018).

Experiments:
[1] = Passive permeability in MDCK cells at 2 uM after 90 mins by LC-MS/MS analysis; format: ADME, cell-based, Canis lupus familiaris; conditions: dog, MDCK; read-out: permeability
In short: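 Low-efflux MDCK cells (MDCK-LE) on 96-well inserts, used on day 4. Monodirectional transport of 2 μM drug in transport buffer with 0.1% DMSO at 37 °C. Donor and receiver sampled at 0 and 90 min for LC−MS/MS. Donor pH 6.5 and 7.4, receiver pH 7.4.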

[2] = Clearance in rat hepatocytes assessed per million cells; format: ADME, cell-based, Hepatocyte; conditions: read-out: CLH
Cytochrome P450 1A2 = biological target: T1, Cytochrome P450 1A2 (Homo sapiens, UniProt P05177); assay: Inhibition of CYP1A2 (unknown origin); format: ADME
T1 sequence (P05177 whole entry): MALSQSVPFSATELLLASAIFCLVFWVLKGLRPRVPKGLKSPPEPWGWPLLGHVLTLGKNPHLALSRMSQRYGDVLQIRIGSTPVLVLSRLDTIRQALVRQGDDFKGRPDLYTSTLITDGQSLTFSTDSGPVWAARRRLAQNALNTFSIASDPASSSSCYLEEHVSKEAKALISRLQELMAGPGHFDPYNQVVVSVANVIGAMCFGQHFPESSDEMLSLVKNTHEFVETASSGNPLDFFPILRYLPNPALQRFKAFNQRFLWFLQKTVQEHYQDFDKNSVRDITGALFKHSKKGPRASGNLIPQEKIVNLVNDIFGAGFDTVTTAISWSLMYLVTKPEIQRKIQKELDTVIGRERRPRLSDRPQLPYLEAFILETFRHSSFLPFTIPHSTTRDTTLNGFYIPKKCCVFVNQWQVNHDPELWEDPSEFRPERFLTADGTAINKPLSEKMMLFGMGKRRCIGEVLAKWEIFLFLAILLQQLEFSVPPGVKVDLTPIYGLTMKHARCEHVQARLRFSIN

Cytochrome P450 2D6 = Cytochrome P450 2D6 (Homo sapiens, UniProt P10635); assay: Inhibition of CYP2D6 (unknown origin); format: ADME
Sequence of Cytochrome P450 2D6 (P10635 whole entry): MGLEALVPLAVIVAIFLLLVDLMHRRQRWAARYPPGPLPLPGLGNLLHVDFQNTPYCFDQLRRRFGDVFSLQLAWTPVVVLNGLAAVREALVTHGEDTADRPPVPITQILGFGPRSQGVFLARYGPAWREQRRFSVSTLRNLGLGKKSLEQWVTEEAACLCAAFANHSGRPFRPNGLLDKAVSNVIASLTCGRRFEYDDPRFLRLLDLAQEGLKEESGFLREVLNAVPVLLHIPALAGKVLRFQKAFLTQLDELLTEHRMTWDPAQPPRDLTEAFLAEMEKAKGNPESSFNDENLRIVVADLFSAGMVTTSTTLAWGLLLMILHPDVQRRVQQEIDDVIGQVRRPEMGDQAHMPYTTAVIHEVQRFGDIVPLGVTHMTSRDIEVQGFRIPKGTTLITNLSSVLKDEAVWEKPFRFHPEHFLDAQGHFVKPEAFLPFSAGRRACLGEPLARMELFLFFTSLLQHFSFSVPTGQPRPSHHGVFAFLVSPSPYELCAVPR

Cytochrome P450 3A4 = Cytochrome P450 3A4 (Homo sapiens, UniProt P08684); assay: Inhibition of CYP3A4 (unknown origin); format: ADME
Sequence of Cytochrome P450 3A4 (P08684 whole entry): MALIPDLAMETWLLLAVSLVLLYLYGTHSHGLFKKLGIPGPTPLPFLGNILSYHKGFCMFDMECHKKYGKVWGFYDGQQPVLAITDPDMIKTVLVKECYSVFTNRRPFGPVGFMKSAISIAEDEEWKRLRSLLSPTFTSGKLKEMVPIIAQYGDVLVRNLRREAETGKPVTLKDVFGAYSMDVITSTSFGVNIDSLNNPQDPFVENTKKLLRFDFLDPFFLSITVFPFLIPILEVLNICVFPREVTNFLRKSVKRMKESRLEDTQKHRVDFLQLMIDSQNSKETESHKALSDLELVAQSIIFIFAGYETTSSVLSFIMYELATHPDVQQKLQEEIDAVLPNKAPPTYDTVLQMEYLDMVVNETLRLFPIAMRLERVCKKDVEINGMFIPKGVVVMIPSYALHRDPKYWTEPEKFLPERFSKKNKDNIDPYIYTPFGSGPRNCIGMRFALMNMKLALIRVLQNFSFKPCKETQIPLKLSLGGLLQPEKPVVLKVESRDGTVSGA

[3] = biological target: T2, Histone-lysine N-methyltransferase EZH1 (Homo sapiens, UniProt Q92800); assay: Binding affinity to EZH1 (unknown origin)
T2 sequence (Q92800 whole entry): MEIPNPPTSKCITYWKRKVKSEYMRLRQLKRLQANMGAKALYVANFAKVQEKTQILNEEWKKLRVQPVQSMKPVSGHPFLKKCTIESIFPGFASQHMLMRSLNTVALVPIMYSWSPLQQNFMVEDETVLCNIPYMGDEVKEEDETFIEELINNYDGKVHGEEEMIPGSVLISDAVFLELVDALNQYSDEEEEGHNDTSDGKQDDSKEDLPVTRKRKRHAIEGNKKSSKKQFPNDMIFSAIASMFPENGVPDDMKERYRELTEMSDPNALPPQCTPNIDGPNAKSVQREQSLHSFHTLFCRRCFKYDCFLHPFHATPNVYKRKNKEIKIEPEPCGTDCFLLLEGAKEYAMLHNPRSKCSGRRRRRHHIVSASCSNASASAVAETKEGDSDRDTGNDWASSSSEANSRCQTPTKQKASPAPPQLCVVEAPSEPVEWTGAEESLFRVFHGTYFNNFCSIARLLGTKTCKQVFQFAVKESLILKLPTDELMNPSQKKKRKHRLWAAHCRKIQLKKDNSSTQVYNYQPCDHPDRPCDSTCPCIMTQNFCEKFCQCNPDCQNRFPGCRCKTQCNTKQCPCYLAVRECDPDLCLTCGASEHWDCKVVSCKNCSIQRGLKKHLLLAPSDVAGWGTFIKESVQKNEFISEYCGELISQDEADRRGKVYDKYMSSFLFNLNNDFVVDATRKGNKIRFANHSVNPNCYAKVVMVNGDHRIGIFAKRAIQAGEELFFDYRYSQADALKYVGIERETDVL

- Papp at […], 2 µM [1]: 4.8 ×10⁻⁶ cm/s
- hepatocyte CLint [2]: 109 µL/min/1e6 cells
- IC50 (Cytochrome P450 1A2): > 30 µM
- IC50 (Cytochrome P450 2D6): > 30 µM
- IC50 (Cytochrome P450 3A4): > 30 µM
- Ki [3]: 70 nM
SMILES: COc1cc(C)[nH]c(=O)c1CN1CCc2c(Cl)cc([C@H](OC)C3COC3)c(Cl)c2C1=O [MEVROMETOSTAT]
